Results: ChEMBL document CHEMBL3576866, “Discovery of a Cyclic Boronic Acid β-Lactamase Inhibitor (RPX7009) with Utility vs Class A Serine Carbapenemases” (J Med Chem, 2015)
Values after ≈ are worked out from the molar mass of the structure shown. Each block holds one compound with its values, some of them ahead of it. Active and inactive are the calls of the source. No cut-off for these calls is given here.

Tests used:
[1] = Inhibition of Escherichia coli MV1183 TEM-1 using nitrocefin as substrate preincubated for 10 mins followed by substrate addition measured for 500 secs
[2] = target: Beta-lactamase (Klebsiella pneumoniae) (UniProt Q93LQ9); experiment: Inhibition of Klebsiella pneumoniae KP1004 KPC 2 carbapenemase assessed as minimum concentration required to reduce biapenem MIC from […] ug/ml to 1 ug/mL by broth microdilution method
[3] = system: Klebsiella pneumoniae; experiment: Antibacterial activity against Klebsiella pneumoniae KP1004 by broth microdilution method; assay type: functional, organism-based
[4] = Inhibition of Escherichia coli recombinant CTX-M-15 assessed as substrate nitrocefin degradation preincubated for 10 mins followed by substrate addition measured every 10 secs for 10 mins by spectrophotometric analysis
How it was run: (§1)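 β-Lactamases purified from overexpressing recombinant E. coli. Enzyme preincubated with inhibitor at varying concentrations for 10 min at room temperature in 50 mM Na phosphate pH 7.0, 0.1 mg/mL BSA. Then 50 μM nitrocefin (final) added and cleavage read at 490 nm every 10 s for 10 min. Ki derived by the Waley method.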

[5] = Inhibition of Escherichia coli recombinant KPC-2 assessed as substrate nitrocefin degradation preincubated for 10 mins followed by substrate addition measured every 10 secs for 10 mins by spectrophotometric analysis; how it was run: as §1
[6] = Inhibition of Escherichia coli recombinant P99 assessed as substrate nitrocefin degradation preincubated for 10 mins followed by substrate addition measured every 10 secs for 10 mins by spectrophotometric analysis; how it was run: as §1
[7] = Inhibition of Escherichia coli recombinant CMY-2 assessed as substrate nitrocefin degradation preincubated for 10 mins followed by substrate addition measured every 10 secs for 10 mins by spectrophotometric analysis; how it was run: as §1
[8] = Inhibition of Escherichia coli recombinant TEM-10 assessed as substrate nitrocefin degradation preincubated for 10 mins followed by substrate addition measured every 10 secs for 10 mins by spectrophotometric analysis; how it was run: as §1
[9] = Inhibition of Escherichia coli recombinant SHV-12 assessed as substrate nitrocefin degradation preincubated for 10 mins followed by substrate addition measured every 10 secs for 10 mins by spectrophotometric analysis; how it was run: as §1
[10] = Competitive inhibition of Escherichia coli RTEM-1
[11] = system: Klebsiella aerogenes; experiment: microbe, parasite or virus in culture; settings: EA1028
[12] = system: Escherichia coli; experiment: microbe, parasite or virus in culture; settings: EC1011
[13] = system: Escherichia coli; experiment: microbe, parasite or virus in culture; settings: EC1009
[14] = system: Klebsiella pneumoniae; experiment: microbe, parasite or virus in culture; settings: KP1010
[15] = system: Klebsiella pneumoniae; experiment: microbe, parasite or virus in culture; settings: KP1005
[16] = system: Klebsiella oxytoca; experiment: microbe, parasite or virus in culture; settings: KX1001
[17] = system: Klebsiella pneumoniae; experiment: microbe, parasite or virus in culture; settings: KP1011
[18] = system: Escherichia coli; experiment: microbe, parasite or virus in culture; settings: EC1008
[19] = system: Klebsiella pneumoniae; experiment: microbe, parasite or virus in culture; settings: KP1009

Chain of Beta-lactamase (Klebsiella pneumoniae) (Q93LQ9 as listed by the source): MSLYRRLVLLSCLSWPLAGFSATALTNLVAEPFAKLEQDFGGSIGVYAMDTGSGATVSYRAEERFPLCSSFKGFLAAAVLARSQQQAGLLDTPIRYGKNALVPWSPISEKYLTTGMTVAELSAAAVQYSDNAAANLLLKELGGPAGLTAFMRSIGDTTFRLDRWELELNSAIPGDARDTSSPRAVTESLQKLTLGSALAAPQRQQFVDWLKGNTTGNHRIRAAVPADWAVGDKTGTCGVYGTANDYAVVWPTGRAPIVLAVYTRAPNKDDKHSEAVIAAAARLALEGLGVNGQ

Compound: O=C(Cc1ccccc1)NC(Cc1cccc(C(=O)O)c1)B(O)O (centres undefined)
- Ki [1]: 0.006 µM

- MEC [2]: 1.25 µg/mL
Compound: CO/N=C(\C(=O)N[C@H]1CC[C@@H](CC(=O)O)OB1O)c1csc(N)n1 (stereo in doubt)
- Activity [3]: inactive

Compound: C[C@]1(Cn2ccnn2)[C@H](C(=O)O)N2C(=O)C[C@H]2S1(=O)=O [TAZOBACTAM]
- Ki [4]: 0.001 µM
- Ki [5]: 1.6 µM
- Ki [6]: 1.1 µM
- Ki [7]: 0.71 µM
- Ki [8]: 0.005 µM
- Ki [9]: 0.0004 µM

- MEC [2]: 0.3 µg/mL
Compound: O=C(O)C[C@@H]1CC[C@H](NC(=O)c2ccccc2)B(O)O1
- Activity [3]: inactive

- MEC [2]: 0.15 µg/mL
Compound: O=C(O)C[C@@H]1CC[C@H](NC(=O)C[C@H]2CCCCN2)B(O)O1
- Activity [3]: inactive

- MEC [2]: 0.15 µg/mL
Compound: O=C(O)C[C@@H]1CC[C@H](NC(=O)C2CC2)B(O)O1
- Activity [3]: inactive

Compound: CC(=O)NC(Cc1cccc(C(=O)O)c1)B(O)O (centres undefined)
- Ki [10]: 0.11 µM

Compound: O=C(O)[C@H]1/C(=C/CO)O[C@@H]2CC(=O)N21 [CLAVULANIC ACID]
- Ki [4]: 0.027 µM
- Ki [5]: 41.2 µM
- Ki [6]: 1110 µM
- Ki [7]: 845 µM
- Ki [8]: 0.02 µM
- Ki [9]: ≤ 0.039 µM

- MEC [2]: 1.25 µg/mL
Compound: O=C(O)C[C@@H]1CC[C@H](NC(=O)Cc2cccc(O)c2)B(O)O1
- Activity [3]: inactive

- MEC [2]: 0.04 µg/mL
Compound: Nc1cc(CC(=O)N[C@H]2CC[C@@H](CC(=O)O)OB2O)ccn1
- Activity [3]: inactive

- MEC [2]: 0.3 µg/mL
Compound: O=C(O)C[C@@H]1CC[C@H](NC(=O)CCc2ccccc2)B(O)O1
- Activity [3]: inactive

- MEC [2]: 0.3 µg/mL
Compound: CC(=O)N[C@H]1CC[C@@H](CC(=O)O)OB1O
- Activity [3]: inactive

Compound: CO/N=C(\C(=O)N[C@@H]1C(=O)N2C(C(=O)[O-])=C(C[N+]3(C)CCCC3)CS[C@H]12)c1csc(N)n1
- MIC [11]: > 64 µg/mL
- MIC [12]: 8 µg/mL (≈ 16.6 µM)
- MIC [13]: 8 µg/mL (≈ 16.6 µM)
- MIC [14]: 2 µg/mL (≈ 4.16 µM)
- MIC [15]: 64 µg/mL (≈ 133 µM)
- MIC [16]: 4 µg/mL (≈ 8.32 µM)
- MIC [17]: 64 µg/mL (≈ 133 µM)
- MIC [18]: > 64 µg/mL
- MIC [19]: > 64 µg/mL
